IC50 and logD data for 36 compounds are collected here from ChEMBL document CHEMBL3769308, “Melanin-Concentrating Hormone Receptor 1 Antagonists Lacking an Aliphatic Amine: Synthesis and Structure-Activity Relationships of Novel 1-(Imidazo[1,2-a]pyridin-6-yl)pyridin-2(1H)-one Derivatives” (J Med Chem, 2016).

The target in data set [1] is T1, Melanin-concentrating hormone receptor 1 (Homo sapiens, UniProt Q99705). As to the kind of experiment: Displacement of [125I]-MCH (4 to19 residues) from human MCHR1 expressed in CHO cell membranes after 1 hr by liquid scintillation counting analysis. A digest of the protocol: (§1)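 Membranes from MCHR1-expressing CHO cells, homogenized in NaHCO3/EDTA with protease inhibitors, 100000g pellet held at 2 mg/mL protein in 20 mM Tris-HCl pH 7.5, 5 mM EDTA, protease inhibitors.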
In general terms: Displacement assays read how much labelled ligand stays bound in the presence of the test substance.

In data set [2] the target is Melanin-concentrating hormone receptor 1 (Rattus norvegicus, UniProt P97639). As to the kind of experiment: Displacement of [125I]-MCH (4 to 19 residues) from rat MCHR1 expressed in CHO cell membranes after 1 hr by liquid scintillation counting analysis. Put shortly:
as §1

Data set [3] in a line: Lipophilicity, log D of the compound at pH 7.4. The data set is classed as physicochemical. The note with it: buffer. A digest of the protocol: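 Chromatographic HPLC method with UV detection, estimating octanol/buffer partition at pH 7.4.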
For data set [4], the target named is T1, Melanin-concentrating hormone receptor 1. The data set is classed as functional, cell-based, CHO.

T1 sequence (Q99705 whole entry, the tested form may be a part): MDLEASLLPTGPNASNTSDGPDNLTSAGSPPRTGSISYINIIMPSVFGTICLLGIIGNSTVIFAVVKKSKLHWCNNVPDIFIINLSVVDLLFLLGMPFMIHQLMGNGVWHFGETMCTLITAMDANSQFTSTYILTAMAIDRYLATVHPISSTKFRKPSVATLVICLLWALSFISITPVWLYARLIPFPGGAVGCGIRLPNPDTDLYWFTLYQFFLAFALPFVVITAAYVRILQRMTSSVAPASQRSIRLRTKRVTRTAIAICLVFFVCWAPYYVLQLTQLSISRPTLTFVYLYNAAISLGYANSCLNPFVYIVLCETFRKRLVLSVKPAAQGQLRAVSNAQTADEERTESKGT
Sequence of Melanin-concentrating hormone receptor 1 (Rattus norvegicus, UniProt P97639) (P97639 whole entry, the tested form may be a part): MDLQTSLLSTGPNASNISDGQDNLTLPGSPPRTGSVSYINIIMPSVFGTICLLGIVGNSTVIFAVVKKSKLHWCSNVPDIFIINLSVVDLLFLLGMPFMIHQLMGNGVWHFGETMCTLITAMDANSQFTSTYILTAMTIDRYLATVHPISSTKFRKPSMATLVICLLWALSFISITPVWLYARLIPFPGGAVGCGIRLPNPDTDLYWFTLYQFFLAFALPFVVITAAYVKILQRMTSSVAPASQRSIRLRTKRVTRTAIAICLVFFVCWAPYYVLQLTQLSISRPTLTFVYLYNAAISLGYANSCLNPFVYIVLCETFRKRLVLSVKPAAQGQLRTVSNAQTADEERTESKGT

For `Cc1c(CC#N)nc2ccc(-n3ccc(OCc4ccc(F)cc4)cc3=O)cn12`, the IC50 amounted to 180 nM in data set [1] and 170 nM in data set [2].
Take `Cc1c(C2CC2)nc2ccc(-n3ncc(OCc4ccc(Cl)cc4)cc3=O)cn12`: in data set [3], the logD was 3.7. Further, the IC50 was determined as 92 nM in data set [1] and 110 nM in data set [2].
`Cc1c(C2CC2)nc2ccc(-n3cccc(Oc4ccc(OC(F)(F)F)cc4)c3=O)cn12`: the IC50 in data set [1] turned out to be 270 nM; in data set [2] it was 240 nM.
In the case of `Cc1c(C2CC2)nc2ccc(-n3ccc(OCc4ccncc4)cc3=O)cn12`, the IC50 in data set [1] and in data set [2] was greater than 1000 nM in each case.
Turning to `Cc1c(C2CC2)nc2ccc(-n3ccc(OCc4ccc(F)cc4)cc3=O)cn12`, the IC50 in data set [1] was determined as 47 nM; in data set [2], 28 nM.
For `Cc1c(C#N)nc2ccc(-n3ccc(OCc4ccc(F)cc4)cc3=O)cn12` the same measures were greater than 1000 nM and greater than 1000 nM.
For `Cc1nc2ccc(NC(=O)COc3ccc(OC(F)(F)F)cc3)cn2c1C` the same measures were 3.8 nM and 7.8 nM.
`COCc1nc2ccc(-n3ccc(OCc4ccc(F)cc4)cc3=O)cn2c1C`: the IC50 in data set [1] and in data set [2] was greater than 1000 nM throughout.
Turning to `Cc1c(CO)nc2ccc(-n3ccc(OCc4ccc(F)cc4)cc3=O)cn12`, the IC50 in data set [1] and in data set [2] was greater than 1000 nM each time.
As for `Cc1c(C2CC2)nc2ccc(-n3ccc(OCc4ccccn4)cc3=O)cn12`, the results for the IC50 in data set [1] and in data set [2] were 240 nM and 150 nM, respectively.
As to `Cc1c(C2CC2)nc2ccc(-n3ccc4oc(-c5ccc(Cl)cc5)cc4c3=O)cn12`, the IC50 turned out to be 6.8 nM in data set [1], 11 nM in data set [2] and 42 nM in data set [4].
For the compound `Cc1c(C2CC2)cc2ccc(NC(=O)COc3ccc(OC(F)(F)F)cc3)cn12`, the IC50 in data set [1] and in data set [2] was greater than 1000 nM each time.
For the compound `Cc1c(C2CC2)nc2ccc(-n3ccc(OCc4ccc(C(C)C)cc4)cc3=O)cn12`, the IC50 in data set [1] turned out to be 410 nM; in data set [2], 240 nM.
In the case of `Cc1c(C2CC2)nc2ccc(-n3ccc(OCc4ccccc4)cc3=O)cn12`, the IC50 in data set [1] was found to be 42 nM; in data set [2], 28 nM.
`CCc1nc2ccc(-n3ccc(OCc4ccccc4)cc3=O)cn2c1C`: the IC50 in data set [1] and in data set [2] was 120 nM throughout.
The compound `Cc1c(C2CC2)nc2ccc(-n3cnc(OCc4ccc(Cl)cc4)cc3=O)cn12` yielded a logD in data set [3] of 2.9. In addition, the IC50 in data set [1] was determined as 150 nM; in data set [2], 140 nM.
Regarding `Cc1c(C2CC2)nc2ccc(-n3ccc(Oc4ccc(OC(F)(F)F)cc4)cc3=O)cn12`, the IC50 in data set [1] is greater than 1000 nM; in data set [2] it was 950 nM.
Consider `Cc1c(C2CC2)nc2ccc(-n3ccc(OCc4ccc(Br)cc4)cc3=O)cn12`, for which the IC50 in data set [1] was found to be 12 nM; in data set [2], 9.3 nM.
`Cc1c(C2CC2)nc2ccc(-n3ccc(OCc4ccc(Cl)cc4)nc3=O)cn12` had a logD in data set [3] of 2.8. The IC50 in data set [1] is 37 nM; in data set [2] it was 30 nM; in data set [4] it was 140 nM.
For `Cc1c(C2CC2)nc2ccc(-n3ccc(OCc4ccc(C(F)(F)F)cc4)cc3=O)cn12`, the results for the IC50 in data set [1] and in data set [2] were 72 nM and 82 nM, respectively.
In the case of `Cc1c(C2CC2)nc2ccc(-n3ccc(OCc4csc(C(F)(F)F)c4)cc3=O)cn12`, the figures for the 50% inhibitory concentration (IC50) in data set [1] and in data set [2] were 17 nM and 15 nM, respectively.
The corresponding values for `CC(=O)c1nc2ccc(-n3ccc(OCc4ccc(F)cc4)cc3=O)cn2c1C` are greater than 1000 nM and greater than 1000 nM.
The corresponding values for `Cc1c(C(=O)N(C)C)nc2ccc(-n3ccc(OCc4ccc(F)cc4)cc3=O)cn12` are greater than 1000 nM and greater than 1000 nM.
As to `Cc1c(C2CC2)nc2ccc(NC(=O)COc3ccc(OC(F)(F)F)cc3)cn12`, the values for the IC50 in data set [1] and in data set [2] were 3 nM and 6.3 nM, respectively.
With `Cc1c(C2CC2)nc2ccc(-n3ccc(OCc4cncnc4)cc3=O)cn12`, the IC50 in data set [1] and in data set [2] was greater than 1000 nM throughout.
With `Cc1c(C2CC2)nc2ccc(-n3ccc(OCc4cccs4)cc3=O)cn12`, the concentration for half-maximal inhibition (IC50) in data set [1] is 95 nM; in data set [2], 130 nM.
On to `Cc1nc2ccc(-n3ccc(OCc4ccccc4)cc3=O)cn2c1C`, for which the results for the concentration for half-maximal inhibition (IC50) in data set [1] and in data set [2] were 78 nM and 80 nM, respectively.
The corresponding values for `Cc1c(C2CC2)nc2ccc(-n3ccc(OCc4cccnc4)cc3=O)cn12` are greater than 1000 nM and greater than 1000 nM.
Take `Cc1c(C2CC2)nc2ccc(-n3ccc(OCc4ccc(Cl)cn4)cc3=O)cn12`: the IC50 in data set [1] came to 24 nM; in data set [2], 19 nM.
On to `Cc1cn(-c2ccc3nc(C4CC4)c(C)n3c2)c(=O)cc1OCc1ccc(Cl)cc1`, for which the values for the IC50 in data set [1] and in data set [2] were 210 nM and 150 nM, respectively.
On to `Cc1c(C(=O)C2CC2)nc2ccc(-n3ccc(OCc4ccc(F)cc4)cc3=O)cn12`, for which the IC50 in data set [1] and in data set [2] was greater than 1000 nM in each case.
As to `Cc1c(C2CC2)nc2ccc(-n3cccc(OCc4ccc(Cl)cc4)c3=O)cn12`, the half-inhibitory concentration (IC50) in data set [1] amounted to 990 nM; in data set [2], 650 nM.
With `Cc1c(C2CC2)nc2ccc(-n3ccc(OCc4csc(Cl)c4)cc3=O)cn12`, the half-maximal inhibitory concentration (IC50) in data set [1] turned out to be 7.7 nM; in data set [2], 7.5 nM; in data set [4], 19 nM.
On to `Cc1oc2ccc(NC(=O)COc3ccc(OC(F)(F)F)cc3)cc2c1C`, for which the half-maximal inhibitory concentration (IC50) in data set [1] and in data set [2] was greater than 1000 nM each time.
For `Cc1c(C2CC2)nc2ccc(-n3ccc(OCc4ccsc4)cc3=O)cn12`, the half-maximal inhibitory concentration (IC50) in data set [1] is 25 nM; in data set [2], 54 nM.
The corresponding values for `Cc1c(C2CC2)nc2ccc(-n3ccc4c(c3=O)CCC(c3ccc(Cl)cc3)O4)cn12` (stereo not drawn) are 94 nM and 62 nM.

The IC50 is the concentration that inhibits the measured activity by half. A high value points to weaker potency. For orientation: logD means the decadic logarithm of the distribution of all forms, ionised or not, between an organic phase and buffer at a given pH. Low readings indicate a more hydrophilic compound, high ones a more lipophilic compound.
